Results: ChEMBL document CHEMBL3286133, “Synthesis, biological evaluation and molecular docking studies of trans-indole-3-acrylamide derivatives, a new class of tubulin polymerization inhibitors” (Bioorg Med Chem, 2014)
Active and inactive are the calls of the source. The calls are words filed in the database; no cut-off is given here.

Experiments:
HeLa [1] = assay: Antiproliferative activity against human HeLa cells after 48 hrs by MTT assay; format: functional, cell-based
Tubulin (Bos taurus) [2] = target: T1, Tubulin (Bos taurus) (UniProt Q6B856+Q862L2+Q862F3); assay: Displacement of [3H]colchicine from bovine brain tubulin at 50 uM after 10 mins by liquid scintillation counting
Method in brief: (§1)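 [³H]colchicine binding in 0.1 mL. Bovine brain tubulin 1.0 µM, [³H]colchicine 5.0 µM, 1.0 M glutamate, 5% DMSO, inhibitor at 5 or 50 µM; 10 min at 37 °C. Reactions were stopped with ice-cold water and filtered through two stacked DEAE-cellulose filters, which were washed with cold water. Bound label was counted by liquid scintillation.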

Tubulin = Tubulin (Bos taurus, UniProt Q6B856+Q862L2+Q862F3); assay: Inhibition of bovine brain tubulin polymerization after 20 mins by spectrophotometry
MDA-MB-231 = assay: Antiproliferative activity against human MDA-MB-231 cells after 48 hrs by MTT assay; format: functional, cell-based; settings: MDA-MB-231, 48 h
Method in brief: (§2)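 MTT viability assay. HL-60 and Raji were grown in RPMI-1640 and MCF7/MDA-MB-231 in DMEM, all with 10% FBS, at 37 °C under 5% CO₂. Cells were seeded at 10,000/well, held overnight in 1% FBS medium, then exposed 48 h to 0.1–125 µM. Solvent control was 0.1% DMSO. MTT was 0.5 mg/mL for 4 h, formazan was dissolved in DMSO, and absorbance read at 570 nm. Quadruplicates; IC50 taken from concentration–response curves.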

Raji = assay: Antiproliferative activity against human Raji cells after 48 hrs by MTT assay; format: functional, cell-based; method in brief: as §2
HL-60 [3] = assay: Antiproliferative activity against human HL60 cells after 48 hrs by MTT assay; format: functional, cell-based; settings: HL-60, 48 h; method in brief: as §2
MCF7 = assay: Antiproliferative activity against human MCF7 cells after 48 hrs by MTT assay; format: functional, cell-based; settings: MCF7, 48 h; method in brief: as §2
HL-60 [4] = assay: Induction of apoptosis in human HL60 cells assessed as increase in number of late apoptotic cells at 1 and 10 uM by annexin-V/propidium-iodide staining based flow cytometry; format: functional, cell-based; settings: TDE = time-dependent effect
Method in brief: (§3)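 Annexin-V-FITC/PI double staining with flow cytometry on HL-60 and HeLa cells after 24 or 48 h of treatment. Excitation 488 nm; emission 525 nm (FITC) and 585 nm (PI). Early apoptotic cells scored as annexin-V+/PI−, late apoptotic as annexin-V+/PI+. Means of three independent experiments.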

HL-60 [5] = assay: Cell cycle arrest in human HL60 cells assessed as increase in accumulation at G2/M phase for 24 hrs by flow cytometry; format: functional, cell-based
Method in brief: (§4)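 DNA-content flow cytometry. 5×10⁵ HeLa or HL-60 cells were treated 24 h at a range of concentrations. Cells were fixed in ice-cold 70% ethanol, lysed in buffer with RNase A and 0.1% Triton X-100, and stained with PI. Phase distribution was taken from DNA histograms. Means of three independent experiments.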

HL-60 [6] = assay: Induction of apoptosis in human HL60 cells assessed as increase in cleaved caspase-3 level at 1 to 10 uM after 24 to 48 hrs by western blot analysis; format: functional, cell-based
Method in brief: (§5)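 Western blot on HL-60 cells exposed for the indicated times. Lysates were cleared at 15000 × g, 4 °C; 20 µg protein was run on 7.5–15% SDS-PAGE and transferred to PVDF. Blocking in 5% BSA for 2 h, then caspase-3 and PARP antibodies overnight at 4 °C and peroxidase secondary for 60 min. ECL detection; β-actin reprobe as loading control.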

HL-60 [7] = assay: Cell cycle arrest in human HL60 cells assessed as decrease in accumulation at S phase at 0 to 30 uM for 24 hrs by flow cytometry; format: functional, cell-based; method in brief: as §4
HeLa [8] = assay: Cell cycle arrest in human HeLa cells assessed as decrease in accumulation at S phase at 0 to 30 uM for 24 hrs by flow cytometry; format: functional, cell-based; method in brief: as §4
HL-60 [9] = assay: Induction of apoptosis in human HL60 cells assessed as increase in number of early apoptotic cells for 24 and 48 hrs by annexin-V/propidium-iodide staining based flow cytometry; format: functional, cell-based; method in brief: as §3
HeLa [10] = assay: Cell cycle arrest in human HeLa cells assessed as increase in accumulation at G2/M phase for 24 hrs by flow cytometry; format: functional, cell-based; method in brief: as §4
HeLa [11] = assay: Induction of apoptosis in human HeLa cells assessed as increase in number of early apoptotic cells at 1 and 10 uM hrs by annexin-V/propidium-iodide staining based flow cytometry; format: functional, cell-based; settings: TDE = time-dependent effect; method in brief: as §3
HeLa [12] = assay: Induction of apoptosis in human HeLa cells assessed as increase in number of early apoptotic cells for 24 and 48 hrs by annexin-V/propidium-iodide staining based flow cytometry; format: functional, cell-based; method in brief: as §3
HeLa [13] = assay: Cell cycle arrest in human HeLa cells assessed as decrease in accumulation at G1 phase at 0 to 30 uM for 24 hrs by flow cytometry; format: functional, cell-based; method in brief: as §4
HL-60 [14] = assay: Cell cycle arrest in human HL60 cells assessed as increase in accumulation at G2/M phase at 10 uM for 24 hrs by flow cytometry; format: functional; settings: in the assay text read “at 15 to 30 uM” for “at 10 uM”; method in brief: as §4
HL-60 [15] = assay: Induction of apoptosis in human HL60 cells assessed as increase in cleaved PARP level at 1 to 10 uM after 24 to 48 hrs by western blot analysis; format: functional, cell-based; method in brief: as §5
HeLa [16] = assay: Induction of apoptosis in human HeLa cells assessed as increase in number of late apoptotic cells for 24 and 48 hrs by annexin-V/propidium-iodide staining based flow cytometry; format: functional, cell-based; method in brief: as §3
HeLa [17] = assay: Induction of apoptosis in human HeLa cells assessed as increase in number of late apoptotic cells at 1 and 10 uM hrs by annexin-V/propidium-iodide staining based flow cytometry; format: functional, cell-based; settings: TDE = time-dependent effect; method in brief: as §3
HL-60 [18] = assay: Induction of apoptosis in human HL60 cells assessed as increase in number of late apoptotic cells for 24 and 48 hrs by annexin-V/propidium-iodide staining based flow cytometry; format: functional, cell-based; method in brief: as §3
HL-60 [19] = assay: Induction of apoptosis in human HL60 cells assessed as increase in number of early apoptotic cells at 1 and 10 uM by annexin-V/propidium-iodide staining based flow cytometry; format: functional, cell-based; settings: TDE = time-dependent effect; method in brief: as §3
HL-60 [20] = assay: Cell cycle arrest in human HL60 cells assessed as decrease in accumulation at G1 phase at 0 to 30 uM for 24 hrs by flow cytometry; format: functional, cell-based; method in brief: as §4
HeLa [21] = assay: Cell cycle arrest in human HeLa cells assessed as increase in accumulation at G2/M phase at 10 uM for 24 hrs by flow cytometry; format: functional; settings: in the assay text read “at 15 to 30 uM” for “at 10 uM”; method in brief: as §4
Tubulin (Bos taurus) [22] = target: T1, Tubulin (Bos taurus); assay: Displacement of [3H]colchicine from bovine brain tubulin at 5 uM after 10 mins by liquid scintillation counting; method in brief: as §1

Structure (SMILES) | IC50 (HeLa [1]) [µM] | inhibition (Tubulin (Bos taurus) [2]) [%] | IC50 (Tubulin) [µM] | IC50 (MDA-MB-231) [µM] | IC50 (Raji) [µM] | IC50 (HL-60 [3]) [µM] | IC50 (MCF7) [µM] | other results
COc1ccc(OC)c(NC(=O)/C=C/c2c[nH]c3ccccc23)c1 | > 100 | 15 | > 40 | > 100 | 22.9 | 10.1 | > 100 | –
COc1ccc(CNC(=O)/C=C/c2c[nH]c3ccccc23)c(OC)c1 | > 100 | – | > 40 | > 100 | > 100 | > 100 | > 100 | –
COc1ccc(CNC(=O)/C=C/c2c[nH]c3ccccc23)cc1OC | > 100 | 13 | > 40 | > 100 | > 100 | > 100 | > 100 | –
COc1cc(NC(=O)/C=C/c2c[nH]c3ccccc23)cc(OC)c1 | > 100 | 26 | > 40 | > 100 | 9.3 | 7.1 | > 100 | –
COc1ccc(OC)c(CNC(=O)/C=C/c2c[nH]c3ccccc23)c1 | > 100 | 23 | > 40 | > 100 | > 100 | > 100 | > 100 | –

Now from value to molecule, other results behind:

IC50 (HeLa [1]) [µM] | inhibition (Tubulin (Bos taurus) [2]) [%] | IC50 (Tubulin) [µM] | IC50 (MDA-MB-231) [µM] | IC50 (Raji) [µM] | IC50 (HL-60 [3]) [µM] | IC50 (MCF7) [µM] | Structure (SMILES) | other results
> 100 | 13 | > 40 | > 100 | 22.6 | 17.8 | > 100 | COc1ccc(NC(=O)/C=C/c2c[nH]c3ccccc23)c(OC)c1 | –
23.7 | 50 | 17 | > 100 | 9.5 | 5.1 | 36.3 | COc1cc(NC(=O)/C=C/c2c[nH]c3ccccc23)cc(OC)c1OC | Activity (HL-60 [4]): tde; Activity (HL-60 [5]): Dose-dependent effect; Activity (HL-60 [6]): Active; Activity (HL-60 [7]): Active; Activity (HeLa [8]): Active; Activity (HL-60 [9]): Dose-dependent effect; Activity (HeLa [10]): Dose-dependent effect; Activity (HeLa [11]): tde; Activity (HeLa [12]): Dose-dependent effect; Activity (HeLa [13]): Active; Activity (HL-60 [14]): 60%; Activity (HL-60 [15]): Active; Activity (HeLa [16]): Dose-dependent effect; Activity (HeLa [17]): tde; Activity (HL-60 [18]): Dose-dependent effect; Activity (HL-60 [19]): tde; Activity (HL-60 [20]): Active; Activity (HeLa [21]): > 80%; inhibition (Tubulin (Bos taurus) [22]): 11%
> 100 | 14 | > 40 | > 100 | 33.1 | > 100 | > 100 | COc1cc(CNC(=O)/C=C/c2c[nH]c3ccccc23)ccc1O | –
> 100 | 11 | > 40 | > 100 | > 100 | > 100 | > 100 | COc1cc(OC)c(NC(=O)/C=C/c2c[nH]c3ccccc23)c(OC)c1 | –
31.4 | 11 | > 40 | > 100 | 10.3 | 6.2 | > 100 | COc1ccc(NC(=O)/C=C/c2c[nH]c3ccccc23)cc1OC | –
36.5 | 12 | > 40 | > 100 | > 100 | > 100 | > 100 | COc1cccc(CNC(=O)/C=C/c2c[nH]c3ccccc23)c1OC | –
